# Assay results taken from ChEMBL document CHEMBL4049421, “Design, Synthesis, and Pharmacological Characterization of N-(4-(2 (6,7-Dimethoxy-3,4-dihydroisoquinolin-2(1H)yl)ethyl)phenyl)quinazolin-4-amine Derivatives: Novel Inhibitors Reversing P-Glycoprotein-Mediated Multidrug Resistance” (J Med Chem, 2017).
# Calls of active or inactive are those of the source. The calls are words filed in the database; no cut-off is given here.
# What was measured:
# [1] = Cytotoxicity against human K562 cells assessed as cell viability at 1.0 uM after 48 hrs by MTT assay (reference value: >99%); assay type: cell-based; conditions: read-out: Activity
# [2] = Cytotoxicity against human K562/A02 cells assessed as cell viability at 1.0 uM after 48 hrs by MTT assay (reference value: >99%); assay type: cell-based; conditions: read-out: Activity
# [3] = species on record: Homo sapiens; assay: Inhibition of P-gp in human K562/A02 cells assessed as potentiation of doxorubicin-induced cytotoxicity by measuring fold reduction in doxorubicin IC50 at 1.0 uM after 48 hrs by MTT assay relative to doxorubicin alone; assay type: cell-based
# Outline: (§1)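 K562/A02 cells (1×10^4 cells per well) were exposed to a DOX concentration series, alone or with modulator at 1.0 μM, for 48 h. Viability was read by MTT at 490 nm. Reversal fold = DOX IC50 without inhibitor / DOX IC50 with inhibitor, mean ± SD of three tests.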
# [4] = tested on: K562; assay: Cytotoxicity against human K562 cells assessed as suppression of cell viability after 48 hrs by MTT assay; assay type: cell-based; conditions: K562, 48 h
# Outline: (§2)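 MTT assay on HUVEC, K562 or K562/A02 cells seeded at 1×10^4 cells per well, using serial compound concentrations. Formazan was dissolved in DMSO and read at 490 nm. IC50 was obtained from log dose–response curves, mean ± SD of three independent tests.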
# [5] = tested on: HUVEC; assay: Cytotoxicity against HUVEC assessed as reduction in cell viability after 48 hrs by MTT assay; assay type: cell-based; conditions: Homo sapiens; outline: as §2
# [6] = Inhibition of P-gp in human K562/A02 cells assessed as potentiation of doxorubicin-induced cytotoxicity by measuring fold reduction in doxorubicin IC50 after 48 hrs by MTT assay relative to doxorubicin alone; assay type: cell-based; conditions: K562/A02, 48 h; outline: as §1
# [7] = Selective index, ratio of IC50 for human K562 cells to EC50 for inhibition of P-gp in human K562/A02 cells assessed as potentiation of doxorubicin-induced cytotoxicity
# Outline: (§3)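 Reversal EC50 is the modulator concentration that halves the DOX IC50 in K562/A02 cells, from % DOX IC50 plotted against log modulator concentration. The index divides the MTT IC50 in K562, K562/A02 or HUVEC cells by this EC50.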
# [8] = Selective index, ratio of IC50 for human K562/A02 cells to EC50 for inhibition of P-gp in human K562/A02 cells assessed as potentiation of doxorubicin-induced cytotoxicity; outline: as §3
# [9] = Selectivity index, ratio of IC50 for HUVEC to EC50 for inhibition of P-gp in human K562/A02 cells assessed as potentiation of doxorubicin-induced cytotoxicity; outline: as §3
# [10] = species on record: Homo sapiens; assay: Inhibition of P-gp in human K562/A02 cells assessed as potentiation of paclitaxel-induced cytotoxicity at 1.0 uM after 48 hrs by MTT assay; assay type: cell-based
# Outline: (§4)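 K562/A02 cells were exposed for 48 h to DNR, PTX, VLB or CTX at 0, 0.313–20 μM, with or without modulator at 1.0 μM. Viability was measured by MTT at 490 nm, mean ± SD of three independent tests.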
# [11] = species on record: Homo sapiens; assay: Inhibition of P-gp in human K562/A02 cells assessed as potentiation of daunorubicin-induced cytotoxicity at 1.0 uM after 48 hrs by MTT assay; assay type: cell-based; outline: as §4
# [12] = tested on: K562/A02; assay: Potentiation of cyclophosphamide-induced cytotoxicity against human K562/A02 cells at 1.0 uM after 48 hrs by MTT assay; assay type: functional, cell-based; outline: as §4
# [13] = tested on: K562/A02; assay: Effect on ABCB1 expression in human K562/A02 cells at 0.1 uM to 2.0 uM after 72 hrs by Western blot analysis; assay type: functional, cell-based
# Outline: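 K562/A02 cells were treated 72 h with compound at 0.1, 0.5 or 2.0 μM and lysed in RIPA/PMSF. Lysate (100 μg) was run on gradient SDS-PAGE and probed with anti-ABCB1, with β-tubulin loading control and ECL detection. Expression is given as the ABCB1/β-tubulin band-intensity ratio.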
# [14] = Inhibition of CYP3A4 in rat liver microsomes assessed as decrease in 6beta-OH testosterone levels at 40 uM using testosterone as substrate by HPLC analysis; assay type: ADME
# Outline: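 Rat liver microsomes, prepared by differential centrifugation, were incubated with testosterone in the absence or presence of compound at 2.5, 5.0, 10.0, 20.0 and 40.0 μM. The 6β-OH testosterone product was quantified by C18 reverse-phase gradient HPLC at 254 nm. Ketoconazole served as positive control. n = 3.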
# [15] = tested on: Rattus norvegicus; assay: AUC(0 to 24 hrs) in Sprague-Dawley rat plasma at 5 mg/kg, iv measured after 24 hrs by LC-MS/MS analysis; assay type: ADME, organism-based; design: dose 5 mg/kg, time < 24 hr, route intravenous; conditions: in vivo
# Outline: (§5)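 Male Sprague-Dawley rats, n = 3 per group, given drug in Tween-80/ethanol/saline (5:10:85, v/v) at 10 mg/kg p.o. or 5 mg/kg i.v. Retro-orbital blood was taken at 5 min to 24 h, and plasma separated at 900g. Samples were spiked with internal standard, methanol-precipitated and quantified by LC-MS/MS. F = (AUCpo/AUCiv)×(dose iv/dose po)×100%.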
# [16] = tested on: Rattus norvegicus; assay: AUC(0 to infinity) in Sprague-Dawley rat plasma at 10 mg/kg, po measured after 24 hrs by LC-MS/MS analysis; assay type: ADME, organism-based; design: dose 10 mg/kg, route oral, time infinity; conditions: in vivo; outline: as §5
# [17] = Cmax in Sprague-Dawley rat at 5 mg/kg, iv measured after 24 hrs by LC-MS/MS analysis; assay type: ADME, organism-based; design: dose 5 mg/kg, route intravenous; conditions: in vivo; outline: as §5
# [18] = Plasma clearance in Sprague-Dawley rat at 10 mg/kg, po measured after 24 hrs by LC-MS/MS analysis; assay type: ADME, organism-based; outline: as §5
# [19] = Plasma clearance in Sprague-Dawley rat at 5 mg/kg, iv measured after 24 hrs by LC-MS/MS analysis; assay type: ADME, organism-based; outline: as §5
# [20] = Oral bioavailability in Sprague-Dawley rat plasma at 10 mg/kg measured after 24 hrs by LC-MS/MS analysis; assay type: ADME, organism-based; outline: as §5
# [21] = Bioavailability in Sprague-Dawley rat plasma at 5 mg/kg, iv measured after 24 hrs by LC-MS/MS analysis; assay type: ADME, organism-based
# Outline: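 Bioavailability was calculated as (AUCpo/AUCiv)×(dose iv/dose po)×100% from male SD rats (n = 3) dosed 5 mg/kg i.v. or 10 mg/kg p.o. in Tween-80/ethanol/saline (5:10:85). Plasma sampled 5 min–24 h was analysed by LC-MS/MS.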
# [22] = tested on: Rattus norvegicus; assay: Effect on plasma concentration of doxorubicin in Sprague-Dawley rat at 5 mg/kg, iv co-administered with doxorubicin measured after 8 hrs by LC-MS/MS analysis; assay type: ADME, organism-based; conditions: in vivo
# Outline: (§6)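 Male SD rats received DOX 10 mg/kg i.v. alone or with modulator 5 mg/kg i.v. Orbital blood was taken at 5 min to 8 h. Plasma DOX was measured by LC-MS/MS with DNR (0.5 μg/mL) as internal standard. Mean ± SD, n = 3.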
# [23] = tested on: Rattus norvegicus; assay: Effect on MRT of doxorubicin in Sprague-Dawley rat at 5 mg/kg, iv co-administered with doxorubicin measured after 8 hrs by LC-MS/MS analysis; assay type: ADME, organism-based; conditions: in vivo; outline: as §6
# [24] = tested on: Rattus norvegicus; assay: Effect on half life of doxorubicin in Sprague-Dawley rat at 5 mg/kg, iv co-administered with doxorubicin measured after 8 hrs by LC-MS/MS analysis; assay type: ADME, organism-based; conditions: in vivo; outline: as §6
compound,measurement,setting,value
COc1cc2c(cc1OC)CN(CCc1ccc(Nc3nc(-c4ccncc4)nc4ccccc34)cc1)CC2,"viability at 48 h, 1 µM",[1],96.5%
same,"viability at 48 h, 1 µM",[2],> 99%
same,fold change (FC),[3],30.9
same,IC50,[4],4 µM
same,IC50,[5],73.6 µM
same,EC50,[6],0.0579 µM
same,Ratio IC50/EC50,[7],75.6
same,Ratio IC50/EC50,[8],241.6
same,Ratio IC50/EC50,[9],1270
same,inhibition,[10],Active
same,inhibition,[11],Active
same,Activity,[12],inactive
same,Activity,[13],inactive
same,inhibition (INH),[14],Not Active
same,AUC,[15],1660 ng·h/mL
same,AUC,[16],3340 ng·h/mL
same,Cmax,[17],570 ng/mL
same,CL/F,[18],49.9 mL/min/kg
same,clearance,[19],47.8 mL/min/kg
same,bioavailability,[20],95.3%
same,bioavailability,[21],95.3%
same,Activity,[22],Non-Toxic
same,Activity,[23],Non-Toxic
same,Activity,[24],Non-Toxic
